Assay results as given in ChEMBL document CHEMBL1141960, “Synthesis and evaluation of novel 8,6-fused bicyclic peptidomimetic compounds as interleukin-1beta converting enzyme inhibitors” (Bioorg Med Chem Lett, 2005).

Tests used:
Caspase-8 = Caspase-8 (Homo sapiens, UniProt Q14790); test: Inhibitory activity against Caspase 8
Caspase-3 = target: T1, Caspase-3 (Homo sapiens, UniProt P42574); test: Inhibitory activity against Caspase 3
T1 sequence (P42574 whole entry): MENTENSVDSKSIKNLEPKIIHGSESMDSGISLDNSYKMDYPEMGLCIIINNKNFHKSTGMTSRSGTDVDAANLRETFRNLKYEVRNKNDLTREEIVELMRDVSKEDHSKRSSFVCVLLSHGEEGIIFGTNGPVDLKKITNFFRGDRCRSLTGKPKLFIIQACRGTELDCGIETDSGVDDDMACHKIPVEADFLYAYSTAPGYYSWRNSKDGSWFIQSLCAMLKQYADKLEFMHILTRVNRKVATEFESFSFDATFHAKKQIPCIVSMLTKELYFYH

Caspase-1 = target: T2, Caspase-1 (Homo sapiens, UniProt P29466); test: Inhibitory activity against Caspase 1
T2 sequence (P29466 whole entry): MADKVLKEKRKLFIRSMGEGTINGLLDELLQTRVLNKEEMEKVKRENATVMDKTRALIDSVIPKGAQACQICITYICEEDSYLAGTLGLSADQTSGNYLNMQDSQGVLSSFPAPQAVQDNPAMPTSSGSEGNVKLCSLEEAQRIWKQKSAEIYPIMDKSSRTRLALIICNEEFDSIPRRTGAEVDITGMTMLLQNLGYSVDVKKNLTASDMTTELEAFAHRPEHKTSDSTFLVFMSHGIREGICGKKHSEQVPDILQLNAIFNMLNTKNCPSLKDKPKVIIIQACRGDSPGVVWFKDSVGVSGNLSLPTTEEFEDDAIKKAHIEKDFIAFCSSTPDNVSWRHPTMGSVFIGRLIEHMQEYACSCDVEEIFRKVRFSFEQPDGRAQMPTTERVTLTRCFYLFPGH

THP-1 = test: Inhibitory activity in THP1 whole cell assay measuring IL1-beta production; format: functional, cell-based; conditions: Homo sapiens
Procedure, shortened: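 Human monocytic THP-1 cells, 2 × 10^6/ml in RPMI 1640, preincubated 15 min with compound added from DMSO solutions (test range 1 nM to 10 μM) or without, then stimulated with LPS 1 μg/ml for 4 h total; cells spun down and IL-1β released into conditioned medium quantified by ELISA.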

Sequence of Caspase-8 (Q14790 217-374 limits assumed): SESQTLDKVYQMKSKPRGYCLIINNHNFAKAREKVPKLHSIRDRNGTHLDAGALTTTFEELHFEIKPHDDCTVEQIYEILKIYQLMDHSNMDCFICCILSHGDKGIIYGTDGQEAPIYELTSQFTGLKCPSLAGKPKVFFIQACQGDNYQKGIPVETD
Sequence of Caspase-8 (Q14790 385-479 limits assumed): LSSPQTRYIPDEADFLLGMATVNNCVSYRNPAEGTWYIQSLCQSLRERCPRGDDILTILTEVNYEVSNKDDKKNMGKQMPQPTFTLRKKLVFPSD

SMILES	IC50 (Caspase-8) [nM]	IC50 (Caspase-3) [nM]	IC50 (Caspase-1) [nM]	IC50 (THP-1) [nM]
O=C1C[C@H](NC(=O)[C@@H]2COC[C@@H]3C/C=C\C[C@H](NC(=O)c4ccc(Cl)cc4)C(=O)N32)C(O)O1 (stereo partly specified)	3770	> 10000	74	
O=C1C[C@H](NC(=O)[C@@H]2CN(C(=O)Nc3ccccc3)C[C@@H]3CCCC[C@H](NC(=O)c4ccccc4)C(=O)N32)C(O)O1 (stereo partly specified)	601	> 10000	5	1690
O=C1C[C@H](NC(=O)[C@@H]2COC[C@@H]3C/C=C\C[C@H](NC(=O)c4cccc(Cl)c4)C(=O)N32)C(O)O1 (stereo partly specified)	1550	> 10000	7	118
CC(=O)N1C[C@@H]2CCCC[C@H](NC(=O)c3ccccc3)C(=O)N2[C@H](C(=O)N[C@H]2CC(=O)OC2O)C1 (stereo partly specified)	481	> 10000	6	1260
O=C1C[C@H](NC(=O)[C@@H]2CN(S(=O)(=O)c3ccccc3)C[C@@H]3CCCC[C@H](NC(=O)c4ccccc4)C(=O)N32)C(O)O1 (stereo partly specified)	106	> 10000	2	159
O=C1C[C@H](NC(=O)[C@@H]2COC[C@@H]3C/C=C\C[C@H](NC(=O)c4ccc(C(F)(F)F)cc4)C(=O)N32)C(O)O1 (stereo partly specified)	6450	> 10000	135	
O=C1C[C@H](NC(=O)[C@@H]2CN(S(=O)(=O)c3ccccc3)C[C@@H]3CCCC[C@H](NC(=O)c4nccc5ccccc45)C(=O)N32)C(O)O1 (stereo partly specified)	160	> 10000	1	87
O=C1C[C@H](NC(=O)[C@@H]2CN(C(=O)OCc3ccccc3)C[C@@H]3C/C=C\C[C@H](NC(=O)c4ccccc4)C(=O)N32)C(O)O1 (stereo partly specified)	13	3260	1	125
O=C1C[C@H](NC(=O)[C@@H]2CN(C(=O)OCc3ccccc3)C[C@@H]3C/C=C\C[C@H](NC(=O)c4ccc5ccccc5c4)C(=O)N32)C(O)O1 (stereo partly specified)	5	4850	1	106
CN1C[C@@H]2CCCC[C@H](NC(=O)c3ccccc3)C(=O)N2[C@H](C(=O)N[C@H]2CC(=O)OC2O)C1 (stereo partly specified)	247	> 10000	5	1820
CS(=O)(=O)N1C[C@@H]2CCCC[C@H](NC(=O)c3ccccc3)C(=O)N2[C@H](C(=O)N[C@H]2CC(=O)OC2O)C1 (stereo partly specified)	384	> 10000	6	174
O=C1C[C@H](NC(=O)[C@@H]2COC[C@@H]3C/C=C\C[C@H](NC(=O)c4ccccc4Cl)C(=O)N32)C(O)O1 (stereo partly specified)	448	> 10000	33	
O=C1C[C@H](NC(=O)[C@@H]2CN(C(=O)OCc3ccccc3)C[C@@H]3C/C=C\C[C@H](NC(=O)c4nccc5ccccc45)C(=O)N32)C(O)O1 (stereo partly specified)	4	> 10000	1	154
O=C1C[C@H](NC(=O)[C@@H]2COC[C@@H]3C/C=C\C[C@H](NC(=O)c4ccccc4C(F)(F)F)C(=O)N32)C(O)O1 (stereo partly specified)	670	> 10000	50	
CS(=O)(=O)N1C[C@@H]2CCCC[C@H](NC(=O)c3nccc4ccccc34)C(=O)N2[C@H](C(=O)N[C@H]2CC(=O)OC2O)C1 (stereo partly specified)	917	> 10000	1	168
O=C1C[C@H](NC(=O)[C@@H]2CN(C(=O)c3ccccc3)C[C@@H]3CCCC[C@H](NC(=O)c4ccccc4)C(=O)N32)C(O)O1 (stereo partly specified)	38	8070	7	1420
O=C1C[C@H](NC(=O)[C@@H]2COC[C@@H]3C/C=C\C[C@H](NC(=O)c4cccc(C(F)(F)F)c4)C(=O)N32)C(O)O1 (stereo partly specified)	4190	> 10000	9	132
O=C1C[C@H](NC(=O)[C@@H]2COC[C@@H]3C/C=C\C[C@H](NC(=O)c4nccc5ccccc45)C(=O)N32)C(O)O1 (stereo partly specified)	1590	> 10000	3	182

Other lines, results leading:

IC50 (Caspase-8) [nM]	IC50 (Caspase-3) [nM]	IC50 (Caspase-1) [nM]	IC50 (THP-1) [nM]	SMILES
264	> 10000	1	101	O=C1C[C@H](NC(=O)[C@@H]2COC[C@@H]3CCCC[C@H](NC(=O)c4nccc5ccccc45)C(=O)N32)C(O)O1 (stereo partly specified)
7900	> 10000	130		O=C1C[C@H](NC(=O)[C@@H]2COC[C@@H]3C/C=C\C[C@H](NC(=O)c4ccccc4)C(=O)N32)C(O)O1 (stereo partly specified)
429	> 10000	1	178	O=C1C[C@H](NC(=O)[C@@H]2COC[C@@H]3CCCC[C@H](NC(=O)c4cc5ccccc5s4)C(=O)N32)C(O)O1 (stereo partly specified)
283	> 10000	1	46	CS(=O)(=O)N1C[C@@H]2CCCC[C@H](NC(=O)c3ccc4ccccc4c3)C(=O)N2[C@H](C(=O)N[C@H]2CC(=O)OC2O)C1 (stereo partly specified)
2590	> 10000	3	62	O=C1C[C@H](NC(=O)[C@@H]2COC[C@@H]3C/C=C\C[C@H](NC(=O)c4ccc5ccccc5c4)C(=O)N32)C(O)O1 (stereo partly specified)
506	> 10000	1	75	O=C1C[C@H](NC(=O)[C@@H]2CNC[C@@H]3CCCC[C@H](NC(=O)c4ccc5ccccc5c4)C(=O)N32)C(O)O1 (stereo partly specified)
595	> 10000	1	156	O=C1C[C@H](NC(=O)[C@@H]2CNC[C@@H]3CCCC[C@H](NC(=O)c4nccc5ccccc45)C(=O)N32)C(O)O1 (stereo partly specified)
911	> 10000	1	60	O=C1C[C@H](NC(=O)[C@@H]2COC[C@@H]3CCCC[C@H](NC(=O)c4ccc5ccccc5c4)C(=O)N32)C(O)O1 (stereo partly specified)
50	> 10000	1	153	O=C1C[C@H](NC(=O)[C@@H]2CN(S(=O)(=O)c3ccccc3)C[C@@H]3CCCC[C@H](NC(=O)c4ccc5ccccc5c4)C(=O)N32)C(O)O1 (stereo partly specified)
384	> 10000	10	245	O=C1C[C@H](NC(=O)[C@@H]2CNC[C@@H]3CCCC[C@H](NC(=O)c4ccccc4)C(=O)N32)C(O)O1 (stereo partly specified)
1600	> 10000	3	57	O=C1C[C@H](NC(=O)[C@@H]2COC[C@@H]3C/C=C\C[C@H](NC(=O)c4cc5ccccc5s4)C(=O)N32)C(O)O1 (stereo partly specified)
